According to ChEMBL document CHEMBL4406856, “Structure based design, synthesis and in vitro antitumour activity of tiazofurin stereoisomers with nitrogen functions at the C-2' or C-3' positions” (Eur J Med Chem, 2019):
Calls of active or inactive are those of the source. No cut-off for these calls is given here.

What was measured:
[1] = test system: K562; experiment: Induction of apoptosis in human K562 cells assessed as reduction in cell membrane integrity at cytotoxic IC50 incubated for 72 hrs by acridine orange and ethidium bromide double staining based fluorescence microscopy; format: functional
[2] = test system: Jurkat; experiment: Potency index, ratio of tiazofurin IC50 to compound IC50 for cytotoxicity against human Jurkat cells incubated for 72 hrs by MTT assay; format: functional
[3] = test system: HT-29; experiment: Potency index, ratio of tiazofurin IC50 to compound IC50 for cytotoxicity against human HT-29 cells incubated for 72 hrs by MTT assay; format: functional
[4] = test system: K562; experiment: Induction of apoptosis in human K562 cells assessed as Bax level incubated for 72 hrs by Western blot analysis (reference value: 100%); format: functional
Summary of the method: (§1)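 K562 cells treated for 72 h; Bcl-2, BAX, caspase 3 precursor (32 kDa), caspase 3 active subunit (18 kDa) and PARP (112 and 85 kDa) measured by Western blot and expressed as % of untreated control.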

[5] = test system: K562; experiment: Induction of apoptosis in human K562 cells assessed as 32 kDa Caspase 3 precursor level incubated for 72 hrs by Western blot analysis (reference value: 100%); format: functional; summary of the method: as §1
[6] = test system: Jurkat; experiment: Antiproliferative activity against human Jurkat cells assessed as reduction in cell growth incubated for 72 hrs by MTT assay; format: functional, cell-based
Summary of the method: (§2)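 Colorimetric MTT assay on human tumour lines K562 (chronic myeloid leukemia), HL-60 (promyelocytic leukemia), Jurkat (T cell leukemia), Raji (Burkitt's lymphoma), HT-29 (colorectal adenocarcinoma), HeLa (cervix adenocarcinoma) and normal lung fibroblast MRC-5; cells exposed to compounds for 72 h. IC50 taken as concentration giving 50% growth inhibition versus untreated control.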

[7] = test system: K562; experiment: Induction of necrosis in human K562 cells incubated for 72 hrs by annexin V FITC and propidium iodide staining based flow cytometry relative to control; format: functional; set-up: concentration or dose not given beside the values
Summary of the method: (§3)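 K562 cells treated for 72 h, stained with Annexin V-FITC/propidium iodide and analysed by flow cytometry. Apoptotic, necrotic and live fractions scored as percent of gated cells; specific apoptosis and specific necrosis calculated from these counts.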

[8] = test system: K562; experiment: Cell cycle arrest in human K562 cells assessed as accumulation in S phase incubated for 72 hrs by propidium iodide staining based flow cytometry (reference value: 36.05%); format: functional
Summary of the method: (§4)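 Exponentially growing K562 cells treated for 24 or 72 h, untreated cells as control; cells stained with propidium iodide and DNA content read by flow cytometry. Phase distribution (subG1, G0/G1, S, G2/M) taken from one-parameter histograms, subG1 scored as hypodiploid, apoptotic cells.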

[9] = test system: HT-29; experiment: Potency index, ratio of doxorubicin IC50 to compound IC50 for cytotoxicity against human HT-29 cells incubated for 72 hrs by MTT assay; format: functional
[10] = test system: K562; experiment: Cell cycle arrest in human K562 cells assessed as accumulation in SubG1 phase incubated for 72 hrs by propidium iodide staining based flow cytometry (reference value: 3.07%); format: functional; summary of the method: as §4
[11] = test system: K562; experiment: Induction of apoptosis in human K562 cells incubated for 72 hrs by annexin V FITC and propidium iodide staining based flow cytometry relative to control; format: functional; set-up: concentration or dose not given beside the values; summary of the method: as §3
[12] = test system: K562; experiment: Cell cycle arrest in human K562 cells assessed as accumulation in G2/M phase incubated for 72 hrs by propidium iodide staining based flow cytometry (reference value: 15.45%); format: functional; summary of the method: as §4
[13] = test system: MRC5; experiment: Cytotoxicity against human MRC5 cells assessed as reduction in cell viability incubated for 72 hrs by MTT assay; format: cell-based; details: MRC5, 72 h
Summary of the method: (§5)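 Colorimetric MTT assay on human tumour lines K562 (chronic myeloid leukemia), HL-60 (promyelocytic leukemia), Jurkat (T cell leukemia), Raji (Burkitt's lymphoma), HT-29 (colorectal adenocarcinoma), HeLa (cervix adenocarcinoma) and normal lung fibroblast MRC-5; cells exposed to compounds for 72 h.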

[14] = test system: HL-60; experiment: Antiproliferative activity against human HL60 cells assessed as reduction in cell growth incubated for 72 hrs by MTT assay; format: functional, cell-based; details: HL-60, 72 h; summary of the method: as §2
[15] = test system: K562; experiment: Cell cycle arrest in human K562 cells assessed as accumulation in S phase incubated for 24 hrs by propidium iodide staining based flow cytometry (reference value: 48.38%); format: functional; summary of the method: as §4
[16] = test system: K562; experiment: Cell cycle arrest in human K562 cells assessed as accumulation in G2/M phase incubated for 24 hrs by propidium iodide staining based flow cytometry (reference value: 14.29%); format: functional; summary of the method: as §4
[17] = test system: K562; experiment: Potency index, ratio of tiazofurin IC50 to compound IC50 for cytotoxicity against human K562 cells incubated for 72 hrs by MTT assay; format: functional
[18] = test system: K562; experiment: Cell cycle arrest in human K562 cells assessed as accumulation in G0/G1 phase incubated for 72 hrs by propidium iodide staining based flow cytometry (reference value: 45.43%); format: functional; summary of the method: as §4
[19] = test system: K562; experiment: Induction of apoptosis in human K562 cells assessed as 85 kDa PARP level incubated for 72 hrs by Western blot analysis (reference value: 100%); format: functional; summary of the method: as §1
[20] = test system: K562; experiment: Induction of apoptosis in human K562 cells assessed as 18 kDa Caspase 3 active subunit level incubated for 72 hrs by Western blot analysis (reference value: 100%); format: functional; summary of the method: as §1
[21] = test system: K562; experiment: Antiproliferative activity against human K562 cells assessed as reduction in cell growth incubated for 72 hrs by MTT assay; format: functional, cell-based; details: K562, 72 h; summary of the method: as §5
[22] = test system: K562; experiment: Cell cycle arrest in human K562 cells assessed as decrease in cell accumulation at G2/M phase incubated for 72 hrs by propidium iodide staining based flow cytometry relative to tiazofurin; format: functional; summary of the method: as §4
[23] = test system: HeLa; experiment: Potency index, ratio of tiazofurin IC50 to compound IC50 for cytotoxicity against human HeLa cells incubated for 72 hrs by MTT assay; format: functional
[24] = test system: K562; experiment: Induction of apoptosis in human K562 cells incubated for 24 hrs by annexin V FITC and propidium iodide staining based flow cytometry relative to control; format: functional; set-up: concentration or dose not given beside the values
[25] = test system: Raji; experiment: Antiproliferative activity against human Raji cells assessed as reduction in cell growth incubated for 72 hrs by MTT assay; format: functional, cell-based; summary of the method: as §5
[26] = test system: K562; experiment: Induction of apoptosis in human K562 cells assessed as Bcl2 level incubated for 72 hrs by Western blot analysis (reference value: 100%); format: functional; summary of the method: as §1
[27] = test system: HT-29; experiment: Antiproliferative activity against human HT-29 cells assessed as reduction in cell growth incubated for 72 hrs by MTT assay; format: functional, cell-based; details: HT-29, 72 h; summary of the method: as §2
[28] = test system: HeLa; experiment: Antiproliferative activity against human HeLa cells assessed as reduction in cell growth incubated for 72 hrs by MTT assay; format: functional, cell-based; summary of the method: as §2
[29] = test system: K562; experiment: Potency index, ratio of doxorubicin IC50 to compound IC50 for cytotoxicity against human K562 cells incubated for 72 hrs by MTT assay; format: functional
[30] = test system: K562; experiment: Induction of apoptosis in human K562 cells assessed as 112 kDa PARP level incubated for 72 hrs by Western blot analysis (reference value: 100%); format: functional; summary of the method: as §1
[31] = test system: HeLa; experiment: Potency index, ratio of doxorubicin IC50 to compound IC50 for cytotoxicity against human HeLa cells incubated for 72 hrs by MTT assay; format: functional
[32] = test system: K562; experiment: Cell cycle arrest in human K562 cells assessed as accumulation in G0/G1 phase incubated for 24 hrs by propidium iodide staining based flow cytometry (reference value: 36.28%); format: functional; summary of the method: as §4
[33] = test system: Jurkat; experiment: Potency index, ratio of doxorubicin IC50 to compound IC50 for cytotoxicity against human Jurkat cells incubated for 72 hrs by MTT assay; format: functional
[34] = test system: K562; experiment: Cell cycle arrest in human K562 cells assessed as accumulation in sub-G1 phase incubated for 24 hrs by propidium iodide staining based flow cytometry (reference value: 1.05%); format: functional; summary of the method: as §4
[35] = test system: K562; experiment: Genotoxicity in human K562 cells assessed as increase in DNA damage at cytotoxic IC50 incubated for 72 hrs by comet assay; format: toxicity, cell-based; details: k562, 72 h
Summary of the method: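 Modified alkaline comet assay: cells set in agarose on slides, electrophoresed horizontally, stained with ethidium bromide and imaged by fluorescence microscopy. 50 comets scored per sample; mean tail moment used as the DNA-damage measure.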

[36] = test system: K562; experiment: Induction of necrosis in human K562 cells incubated for 24 hrs by annexin V FITC and propidium iodide staining based flow cytometry relative to control; format: functional; set-up: concentration or dose not given beside the values

`NC(=O)c1csc([C@@H]2O[C@H](CO)[C@H](N)[C@H]2O)n1` was tested, and the Activity [1] was “Active”, the “Ratio IC50” value [2] was 11 - 318 and the “Ratio IC50” value [3] was 11 - 318. For the same compound, the Activity [4] was 240.62%, the Activity [5] was 1465.64% and the IC50 [6] was 3.6 nM. For the same compound, the Activity [7] was 20.43%, the Activity [8] was 32.99% and the “Ratio IC50” value [9] was 5 - 30. The Activity [10] was 12.78%, the Activity [11] was 34.37% and the Activity [12] was 13.77%. It also gave an IC50 [13] of over 100000 nM, an IC50 [14] of 9390 nM and an Activity [15] of 35.75%. For the same compound, the Activity [16] was 4.72%, the “Ratio IC50” value [17] was 11 - 318 and the Activity [18] was 40.45%. It also gave an Activity [19] of 104.95%, an Activity [20] of 172.46% and an IC50 [21] of 35 nM. The “fold change (FC)” value [22] was 2 - 2.4, the “Ratio IC50” value [23] was 11 - 318 and the Activity [24] was 6.35%. The IC50 [25] was 3850 nM, the Activity [26] was 164.9% and the IC50 [27] was 5 nM. The IC50 [28] was 12 nM, the “Ratio IC50” value [29] was 5 - 30 and the Activity [30] was 84.76%. The “Ratio IC50” value [31] was 5 - 30, the Activity [32] was 55.65% and the “Ratio IC50” value [33] was 5 - 30. The Activity [34] was 3.87%, the Activity [35] was “Toxic” and the Activity [36] was -0.99%.
